Measurements from ChEMBL document CHEMBL2177035, “Design and synthesis of dual modulators of soluble epoxide hydrolase and peroxisome proliferator-activated receptors” (J Med Chem, 2012).
Activity calls are given as the source filed them. The calls are words filed in the database; no cut-off is given here.

Assays:
[1] = target: T1, Peroxisome proliferator-activated receptor alpha (Homo sapiens) (UniProt Q07869); assay: Transactivation of GAL4-fused human PPARalpha ligand binding domain transfected in african green monkey COS7 cells at 10 uM by luciferase reporter gene assay relative to GW7647; assay type: cell-based; conditions: COS-7
T1 sequence (whole entry): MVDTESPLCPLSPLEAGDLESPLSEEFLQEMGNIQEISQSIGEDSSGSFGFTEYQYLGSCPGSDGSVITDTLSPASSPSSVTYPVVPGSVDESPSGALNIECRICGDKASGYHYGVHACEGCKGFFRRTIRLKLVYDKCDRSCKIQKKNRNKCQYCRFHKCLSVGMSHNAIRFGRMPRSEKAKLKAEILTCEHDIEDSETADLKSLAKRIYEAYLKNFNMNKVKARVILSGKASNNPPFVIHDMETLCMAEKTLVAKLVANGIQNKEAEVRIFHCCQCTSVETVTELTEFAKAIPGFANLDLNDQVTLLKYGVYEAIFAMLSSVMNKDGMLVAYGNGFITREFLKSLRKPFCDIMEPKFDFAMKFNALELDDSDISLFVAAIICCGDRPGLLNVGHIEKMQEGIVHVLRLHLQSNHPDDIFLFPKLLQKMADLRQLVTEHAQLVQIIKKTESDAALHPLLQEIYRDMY
Outline: (§1)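 COS7 cells in DMEM/10% FCS at 37 °C, 5% CO2, plated 30000/well the day before. Lipofectamine LTX co-transfection of pFR-Luc, pRL-SV40 and Gal4–hPPAR-LBD (pFA-CMV) of the given subtype. After 5 h, switched to phenol red-free DMEM/10% FCS with 0.1% DMSO and compound; overnight incubation. Dual-Glo firefly/renilla luminescence, normalized to DMSO. Maximum effect compared with 1 μM reference agonist (GW7647 for α, L165,041 for δ). Triplicate wells, ≥3 independent runs.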

[2] = target: T2, Peroxisome proliferator-activated receptor delta (Homo sapiens) (UniProt Q03181); assay: Transactivation of GAL4-fused human PPARdelta ligand binding domain transfected in african green monkey COS7 cells at 10 uM by luciferase reporter gene assay relative to L-165041; assay type: cell-based; conditions: COS-7; outline: as §1
T2 sequence (whole entry): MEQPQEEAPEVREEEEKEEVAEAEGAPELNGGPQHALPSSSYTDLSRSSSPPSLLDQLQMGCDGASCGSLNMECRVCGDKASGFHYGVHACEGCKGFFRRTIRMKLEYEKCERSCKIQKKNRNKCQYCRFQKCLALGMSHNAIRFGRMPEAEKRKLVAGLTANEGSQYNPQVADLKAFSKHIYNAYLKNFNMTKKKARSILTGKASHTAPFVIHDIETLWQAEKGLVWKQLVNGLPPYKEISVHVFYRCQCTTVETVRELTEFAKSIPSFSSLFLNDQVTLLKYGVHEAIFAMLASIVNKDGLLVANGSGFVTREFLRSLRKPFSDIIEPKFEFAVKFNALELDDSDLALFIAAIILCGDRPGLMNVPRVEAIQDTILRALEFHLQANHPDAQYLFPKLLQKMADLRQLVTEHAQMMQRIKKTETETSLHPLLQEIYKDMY

[3] = target: T3, Bifunctional epoxide hydrolase 2 (Homo sapiens, UniProt P34913); assay: Inhibition of recombinant soluble epoxide hydrolase using PHOME as substrate after 10 mins by fluorescence assay
T3 sequence (P34913 whole entry): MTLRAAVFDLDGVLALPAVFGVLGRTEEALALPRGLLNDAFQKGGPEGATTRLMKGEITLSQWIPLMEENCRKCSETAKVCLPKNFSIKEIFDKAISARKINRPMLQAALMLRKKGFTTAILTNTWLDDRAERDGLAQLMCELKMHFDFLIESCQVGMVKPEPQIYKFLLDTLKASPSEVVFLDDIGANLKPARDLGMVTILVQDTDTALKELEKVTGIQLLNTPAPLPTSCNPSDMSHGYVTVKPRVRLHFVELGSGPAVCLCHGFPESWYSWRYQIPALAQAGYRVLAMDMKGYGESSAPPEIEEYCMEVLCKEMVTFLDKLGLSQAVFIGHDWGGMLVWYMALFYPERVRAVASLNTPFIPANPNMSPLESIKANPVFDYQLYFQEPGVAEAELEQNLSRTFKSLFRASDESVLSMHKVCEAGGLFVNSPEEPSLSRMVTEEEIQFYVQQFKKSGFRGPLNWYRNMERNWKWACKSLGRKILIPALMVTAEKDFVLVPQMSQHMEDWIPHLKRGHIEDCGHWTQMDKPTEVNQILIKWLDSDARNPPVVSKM

[4] = target: T1, Peroxisome proliferator-activated receptor alpha (Homo sapiens); assay: Transactivation of GAL4-fused human PPARalpha ligand binding domain transfected in african green monkey COS7 cells by luciferase reporter gene assay; assay type: cell-based; conditions: COS-7
Outline: (§2)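 Gal4–hPPAR-LBD (α or δ) transient co-transfection with pFR-Luc and pRL-SV40 into COS7 cells seeded 30000/well. Compounds given in phenol red-free DMEM/10% FCS with 0.1% DMSO from 5 h post-transfection, overnight. Firefly over renilla luminescence, divided by DMSO control. EC50 and SD from means of ≥3 determinations by four-parameter logistic fit; triplicate wells, ≥3 independent experiments.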

[5] = target: T2, Peroxisome proliferator-activated receptor delta (Homo sapiens); assay: Transactivation of GAL4-fused human PPARdelta ligand binding domain transfected in african green monkey COS7 cells by luciferase reporter gene assay; assay type: cell-based; conditions: COS-7; outline: as §2

SMILES	Activity [1]	Activity [2]	IC50 [3]	%max [4]	Activity [5]	Activity [4]
CCOC(=O)c1cccn1Cc1ccccc1CNC(=O)NC12C[C@H]3C[C@@H](C1)C[C@@H](C2)C3	inactive	inactive	43 nM	–	–	–
CCOC(=O)c1cccn1Cc1ccc(CNC(=O)NC2CCCCC2)cc1	inactive	inactive	23 nM	–	–	–
O=C(NCc1ccc(Cn2cccc2C(=O)O)cc1)Nc1ccc(OC(F)(F)F)cc1	67%	inactive	258 nM	90%	inactive	–
CCOC(=O)c1cccn1Cc1ccccc1CNC(=O)Nc1ccc(OC(F)(F)F)cc1	inactive	inactive	2010 nM	–	–	–
O=C(NCc1ccccc1Cn1cccc1C(=O)O)Nc1ccc(OC(F)(F)F)cc1	38%	inactive	–	55%	inactive	–
CCOC(=O)c1cccn1Cc1ccccc1CNC(=O)NC1CCCCC1	inactive	inactive	39 nM	–	–	–
CCOC(=O)c1cccn1Cc1cccc(CNC(=O)Nc2ccc(OC(F)(F)F)cc2)c1	inactive	inactive	–	–	–	–
O=C(NCc1ccc(Cn2cccc2C(=O)O)cc1)NC12C[C@H]3C[C@@H](C1)C[C@@H](C2)C3	inactive	inactive	73 nM	–	–	–
O=C(NCc1cccc(Cn2cccc2C(=O)O)c1)Nc1ccc(OC(F)(F)F)cc1	58%	–	943 nM	97%	–	–
O=C(NCc1ccccc1Cn1cccc1C(=O)O)NC1CCCCC1	inactive	inactive	747 nM	–	–	–
O=C(NCc1cccc(Cn2cccc2C(=O)O)c1)NC12C[C@H]3C[C@@H](C1)C[C@@H](C2)C3	inactive	inactive	304 nM	–	–	–
O=C(NCc1ccc(Cn2cccc2C(=O)O)cc1)NC1CCCCC1	inactive	inactive	252 nM	–	–	–
O=C(NCc1cccc(Cn2cccc2C(=O)O)c1)NC1CCCCC1	inactive	inactive	1920 nM	–	–	–
O=C(NCc1ccccc1Cn1cccc1C(=O)O)NC12C[C@H]3C[C@@H](C1)C[C@@H](C2)C3	inactive	inactive	–	–	inactive	inactive
CCOC(=O)c1cccn1Cc1cccc(CNC(=O)NC23C[C@H]4C[C@@H](C2)C[C@@H](C3)C4)c1	inactive	inactive	46 nM	–	–	–
CCOC(=O)c1cccn1Cc1cccc(CNC(=O)NC2CCCCC2)c1	inactive	inactive	27 nM	–	–	–
CCOC(=O)c1cccn1Cc1ccc(CNC(=O)NC23C[C@H]4C[C@@H](C2)C[C@@H](C3)C4)cc1	inactive	inactive	87 nM	–	–	–
CCOC(=O)c1cccn1Cc1ccc(CNC(=O)Nc2ccc(OC(F)(F)F)cc2)cc1	inactive	inactive	611 nM	–	–	–
